From ChEMBL document CHEMBL2429840, “The lignan (-)-hinokinin displays modulatory effects on human monoamine and GABA transporter activities” (J Nat Prod, 2013)
The source made the active and inactive calls. The calls are words filed in the database; no cut-off is given here.

Tests used:
[1] = target: T1, Sodium-dependent dopamine transporter (Homo sapiens, UniProt Q01959); test: Inhibition of human DAT expressed in MDCK cells using [3H]-dopamine as substrate after 10 mins by scintillation counting; format: cell-based
T1 sequence (Q01959 whole entry): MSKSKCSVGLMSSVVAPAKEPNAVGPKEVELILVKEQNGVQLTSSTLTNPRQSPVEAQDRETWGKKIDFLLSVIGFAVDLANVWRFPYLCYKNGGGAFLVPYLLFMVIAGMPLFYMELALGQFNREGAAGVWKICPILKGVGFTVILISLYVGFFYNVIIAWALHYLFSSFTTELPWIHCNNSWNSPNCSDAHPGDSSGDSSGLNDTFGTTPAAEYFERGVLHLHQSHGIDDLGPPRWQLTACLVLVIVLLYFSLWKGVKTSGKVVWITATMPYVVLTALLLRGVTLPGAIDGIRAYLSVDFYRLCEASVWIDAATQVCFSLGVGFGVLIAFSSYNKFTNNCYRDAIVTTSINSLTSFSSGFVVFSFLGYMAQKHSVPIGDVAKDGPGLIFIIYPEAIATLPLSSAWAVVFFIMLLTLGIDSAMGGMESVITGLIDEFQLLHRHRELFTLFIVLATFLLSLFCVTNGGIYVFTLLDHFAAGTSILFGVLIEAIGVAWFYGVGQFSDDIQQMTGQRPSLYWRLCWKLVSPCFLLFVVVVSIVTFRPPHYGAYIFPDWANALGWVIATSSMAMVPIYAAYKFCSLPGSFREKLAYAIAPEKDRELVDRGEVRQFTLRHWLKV
How it was run: (§1)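 Transfected MDCK cells were washed with PBS-CM and preincubated 10 min at room temperature with compound (0.2–200 or 0.5–500 μM) or vehicle. Uptake of 50 nM radiolabeled substrate then ran for 10 min at room temperature, with RO 41-0960 added for dopamine. Naive MDCK background was subtracted. IC50 came from nonlinear regression of three independent assays run in triplicate.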

[2] = target: T2, Sodium-dependent noradrenaline transporter (Homo sapiens, UniProt P23975); test: Inhibition of human NET expressed in MDCK cells using [3H]-norepinephrine as substrate at 200 uM after 10 mins by scintillation counting; format: cell-based
T2 sequence (P23975 whole entry): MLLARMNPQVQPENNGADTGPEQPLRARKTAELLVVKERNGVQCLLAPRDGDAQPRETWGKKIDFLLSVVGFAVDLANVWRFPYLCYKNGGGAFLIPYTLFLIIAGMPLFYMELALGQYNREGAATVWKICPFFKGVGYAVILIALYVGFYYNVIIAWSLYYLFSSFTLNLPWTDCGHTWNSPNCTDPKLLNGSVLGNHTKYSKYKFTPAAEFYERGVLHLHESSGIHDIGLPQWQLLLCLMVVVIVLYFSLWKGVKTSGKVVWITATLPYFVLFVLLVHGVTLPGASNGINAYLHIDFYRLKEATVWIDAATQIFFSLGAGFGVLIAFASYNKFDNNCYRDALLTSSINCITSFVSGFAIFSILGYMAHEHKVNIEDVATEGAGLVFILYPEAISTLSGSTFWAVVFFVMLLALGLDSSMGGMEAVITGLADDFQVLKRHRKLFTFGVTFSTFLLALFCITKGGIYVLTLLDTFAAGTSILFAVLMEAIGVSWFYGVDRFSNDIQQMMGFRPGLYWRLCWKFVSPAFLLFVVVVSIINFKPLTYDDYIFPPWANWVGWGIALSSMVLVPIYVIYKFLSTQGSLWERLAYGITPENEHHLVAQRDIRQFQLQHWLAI

[3] = target: Sodium-dependent serotonin transporter (Homo sapiens, UniProt P31645); test: Inhibition of human SERT expressed in MDCK cells using [3H]-serotonin as substrate after 10 mins by scintillation counting; format: cell-based; how it was run: as §1
Sodium-dependent serotonin transporter, sequence (P31645 whole entry): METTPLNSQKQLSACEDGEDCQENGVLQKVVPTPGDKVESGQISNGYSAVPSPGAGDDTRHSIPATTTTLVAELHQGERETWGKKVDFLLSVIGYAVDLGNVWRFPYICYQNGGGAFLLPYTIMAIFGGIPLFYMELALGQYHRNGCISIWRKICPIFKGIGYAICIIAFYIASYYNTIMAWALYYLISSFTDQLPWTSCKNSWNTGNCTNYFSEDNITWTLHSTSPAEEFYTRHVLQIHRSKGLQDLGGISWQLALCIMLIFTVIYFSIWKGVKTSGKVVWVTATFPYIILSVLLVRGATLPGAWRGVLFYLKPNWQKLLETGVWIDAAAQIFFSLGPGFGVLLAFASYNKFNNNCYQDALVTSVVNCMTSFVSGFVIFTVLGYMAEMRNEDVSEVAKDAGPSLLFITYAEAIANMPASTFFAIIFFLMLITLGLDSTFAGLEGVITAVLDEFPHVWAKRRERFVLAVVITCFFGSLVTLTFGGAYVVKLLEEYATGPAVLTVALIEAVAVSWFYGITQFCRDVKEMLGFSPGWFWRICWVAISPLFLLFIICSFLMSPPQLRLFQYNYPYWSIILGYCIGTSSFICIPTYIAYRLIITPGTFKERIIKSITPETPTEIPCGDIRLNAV

[4] = target: T2, Sodium-dependent noradrenaline transporter; test: Inhibition of human NET expressed in MDCK cells using [3H]-norepinephrine as substrate after 10 mins by scintillation counting; format: cell-based; how it was run: as §1
[5] = target: T3, Sodium- and chloride-dependent GABA transporter 1 (Homo sapiens, UniProt P30531); test: Inhibition of GAT-1 (unknown origin)
How it was run: (§2)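 Transporter transiently expressed in COS-7 cells, with compound tested in dose–response (EAATs at 0.5–500 μM) against vehicle. Nonspecific uptake from empty-vector (pcDNA3) COS-7 sister cultures was subtracted. IC50 came from nonlinear regression of at least three independent experiments run in triplicate.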
Target sequence in this assay (P30531 whole entry, looked up): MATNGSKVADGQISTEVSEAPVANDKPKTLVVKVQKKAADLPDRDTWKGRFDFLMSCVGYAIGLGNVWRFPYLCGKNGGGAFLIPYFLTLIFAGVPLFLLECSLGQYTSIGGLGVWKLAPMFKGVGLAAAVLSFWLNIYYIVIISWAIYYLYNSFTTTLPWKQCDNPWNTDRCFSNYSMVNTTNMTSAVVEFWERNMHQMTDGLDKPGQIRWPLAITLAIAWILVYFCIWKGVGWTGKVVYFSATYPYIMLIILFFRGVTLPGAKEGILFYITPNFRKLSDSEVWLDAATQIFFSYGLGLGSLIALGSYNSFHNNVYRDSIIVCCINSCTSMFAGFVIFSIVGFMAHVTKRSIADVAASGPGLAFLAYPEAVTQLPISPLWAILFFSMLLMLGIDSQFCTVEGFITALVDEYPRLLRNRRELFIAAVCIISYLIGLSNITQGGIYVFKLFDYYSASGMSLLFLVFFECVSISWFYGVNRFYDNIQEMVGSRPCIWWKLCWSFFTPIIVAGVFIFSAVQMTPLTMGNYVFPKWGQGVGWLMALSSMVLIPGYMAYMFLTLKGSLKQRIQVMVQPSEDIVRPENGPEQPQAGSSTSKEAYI

[6] = target: T4, Excitatory amino acid transporter 3 (Homo sapiens, UniProt P43005); test: Inhibition of EAAT3 (unknown origin) expressed in african green monkey COS7 cells using [3H]-glutamic acid as substrate after 10 mins by scintillation counting; format: cell-based, COS-7; how it was run: as §2
T4 sequence (P43005 whole entry): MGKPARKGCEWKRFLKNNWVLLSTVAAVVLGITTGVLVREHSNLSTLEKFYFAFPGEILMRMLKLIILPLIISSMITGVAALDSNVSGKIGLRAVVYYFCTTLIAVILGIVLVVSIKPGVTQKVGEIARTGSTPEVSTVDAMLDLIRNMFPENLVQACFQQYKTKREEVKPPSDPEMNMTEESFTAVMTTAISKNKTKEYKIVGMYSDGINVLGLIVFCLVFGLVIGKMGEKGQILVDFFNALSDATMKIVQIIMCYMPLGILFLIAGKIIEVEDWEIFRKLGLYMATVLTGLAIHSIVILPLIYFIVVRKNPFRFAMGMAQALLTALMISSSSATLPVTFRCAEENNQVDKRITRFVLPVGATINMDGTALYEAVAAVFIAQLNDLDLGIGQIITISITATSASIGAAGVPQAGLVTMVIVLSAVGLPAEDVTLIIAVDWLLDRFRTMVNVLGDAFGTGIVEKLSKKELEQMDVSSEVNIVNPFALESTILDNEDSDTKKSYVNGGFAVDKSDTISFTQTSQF

[7] = target: T1, Sodium-dependent dopamine transporter; test: Non-competitive inhibition of human DAT expressed in MDCK cells using [3H]-dopamine as substrate; format: cell-based
How it was run: (§3)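 Cells were preincubated with or without 20 μM compound for 10 min at room temperature. Uptake then ran with eight concentrations of unlabeled/radiolabeled substrate mix, in triplicate. Dopamine (99.9%:0.1%, 45 nM–100 μM) was used in hDAT MDCK cells and GABA (99.95%:0.05%) in GAT-1 COS-7 cells. Nonspecific uptake was subtracted, Michaelis–Menten Vmax/KM were fitted, and n≥3 independent assays were analysed by paired t-test.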

[8] = target: Excitatory amino acid transporter 2 (Homo sapiens, UniProt P43004); test: Inhibition of EAAT2 (unknown origin) expressed in african green monkey COS7 cells using [3H]-glutamic acid as substrate after 10 mins by scintillation counting; format: cell-based, COS-7; how it was run: as §2
Excitatory amino acid transporter 2, sequence (P43004 whole entry): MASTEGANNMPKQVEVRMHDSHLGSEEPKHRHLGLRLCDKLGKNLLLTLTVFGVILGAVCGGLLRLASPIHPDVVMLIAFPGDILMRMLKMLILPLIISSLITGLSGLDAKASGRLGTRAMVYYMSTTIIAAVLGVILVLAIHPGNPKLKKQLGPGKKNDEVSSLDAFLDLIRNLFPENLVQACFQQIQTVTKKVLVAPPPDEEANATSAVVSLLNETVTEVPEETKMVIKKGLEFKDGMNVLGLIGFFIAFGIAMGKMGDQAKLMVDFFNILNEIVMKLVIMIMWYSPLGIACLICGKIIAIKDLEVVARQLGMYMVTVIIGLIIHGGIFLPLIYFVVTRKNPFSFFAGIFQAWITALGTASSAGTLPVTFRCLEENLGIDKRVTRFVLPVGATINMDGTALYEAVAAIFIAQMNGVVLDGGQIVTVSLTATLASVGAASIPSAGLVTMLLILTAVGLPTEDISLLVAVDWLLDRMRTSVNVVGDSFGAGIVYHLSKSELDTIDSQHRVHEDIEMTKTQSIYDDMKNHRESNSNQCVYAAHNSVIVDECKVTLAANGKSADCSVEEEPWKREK

[9] = target: T1, Sodium-dependent dopamine transporter; test: Activity at human DAT expressed in MDCK cells assessed as dopamine release at 0.5 to 500 uM after 10 mins using [3H]-dopamine pretreated for 1 hr before compound addition followed by wash out by reversed transport efflux assay; format: cell-based
How it was run: (§4)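 Reverse-transport efflux of preloaded substrate: hDAT in MDCK GFP-hDAT cells, hNET and GAT-1 in transiently transfected COS-7 cells. Compound tested at 0.5–500 μM against vehicle (basal) release. Non-radiolabeled substrate served as the positive control for assay integrity.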

[10] = target: T5, Sodium- and chloride-dependent GABA transporter 3 (Homo sapiens, UniProt P48066); test: Inhibition of GAT-3 (unknown origin) expressed in african green monkey COS7 cells using [3H]-GABA as substrate after 10 mins by scintillation counting; format: cell-based, COS-7; how it was run: as §2
T5 sequence (P48066 whole entry): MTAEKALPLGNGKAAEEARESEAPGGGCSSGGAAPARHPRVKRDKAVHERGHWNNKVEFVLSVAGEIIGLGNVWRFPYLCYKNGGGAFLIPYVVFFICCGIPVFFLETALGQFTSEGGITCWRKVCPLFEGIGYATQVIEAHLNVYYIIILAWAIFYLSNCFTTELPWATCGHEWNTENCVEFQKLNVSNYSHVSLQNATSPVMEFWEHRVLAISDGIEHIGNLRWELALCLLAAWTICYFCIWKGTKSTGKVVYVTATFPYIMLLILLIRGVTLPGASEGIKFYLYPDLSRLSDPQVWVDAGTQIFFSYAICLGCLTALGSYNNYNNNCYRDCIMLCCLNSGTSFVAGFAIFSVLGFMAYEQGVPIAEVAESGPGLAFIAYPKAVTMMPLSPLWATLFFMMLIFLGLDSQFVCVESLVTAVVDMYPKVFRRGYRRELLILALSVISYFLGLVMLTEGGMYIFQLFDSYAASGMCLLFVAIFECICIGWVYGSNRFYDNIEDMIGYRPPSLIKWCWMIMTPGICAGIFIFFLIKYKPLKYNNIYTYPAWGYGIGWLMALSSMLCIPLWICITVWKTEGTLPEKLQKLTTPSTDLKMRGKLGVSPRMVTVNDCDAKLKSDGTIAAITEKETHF

[11] = target: T3, Sodium- and chloride-dependent GABA transporter 1; test: Activity at GAT1 (unknown origin) expressed in african green monkey COS7 cells assessed as GABA release at 0.5 to 500 uM after 10 mins using [3H]-GABA pretreated for 1 hr before compound addition followed by wash out by reversed transport efflux assay; format: cell-based; conditions: COS-7; how it was run: as §4
Target sequence in this assay (P30531 whole entry, looked up): as the sequence (P30531 whole entry, looked up) above

[12] = target: T2, Sodium-dependent noradrenaline transporter; test: Activity at human NET expressed in african green monkey COS7 cells assessed as norepinephrine release at 0.5 to 500 uM after 10 mins using [3H]-norepinephrine pretreated for 1 hr before compound addition followed by wash out by reversed transport efflux assay; format: cell-based; conditions: COS-7; how it was run: as §4
[13] = target: T3, Sodium- and chloride-dependent GABA transporter 1; test: Non-competitive inhibition of GAT-1 (unknown origin) expressed in african green monkey COS7 cells using [3H]-GABA as substrate; format: cell-based; conditions: COS-7; how it was run: as §3
Target sequence in this assay (P30531 whole entry, looked up): as above

[14] = target: T6, Sodium- and chloride-dependent glycine transporter 1 (Homo sapiens, UniProt P48067); test: Inhibition of GlyT1 (unknown origin) expressed in MDCK cells using [3H]-glycine as substrate after 10 mins by scintillation counting; format: cell-based; how it was run: as §1
T6 sequence (P48067 whole entry): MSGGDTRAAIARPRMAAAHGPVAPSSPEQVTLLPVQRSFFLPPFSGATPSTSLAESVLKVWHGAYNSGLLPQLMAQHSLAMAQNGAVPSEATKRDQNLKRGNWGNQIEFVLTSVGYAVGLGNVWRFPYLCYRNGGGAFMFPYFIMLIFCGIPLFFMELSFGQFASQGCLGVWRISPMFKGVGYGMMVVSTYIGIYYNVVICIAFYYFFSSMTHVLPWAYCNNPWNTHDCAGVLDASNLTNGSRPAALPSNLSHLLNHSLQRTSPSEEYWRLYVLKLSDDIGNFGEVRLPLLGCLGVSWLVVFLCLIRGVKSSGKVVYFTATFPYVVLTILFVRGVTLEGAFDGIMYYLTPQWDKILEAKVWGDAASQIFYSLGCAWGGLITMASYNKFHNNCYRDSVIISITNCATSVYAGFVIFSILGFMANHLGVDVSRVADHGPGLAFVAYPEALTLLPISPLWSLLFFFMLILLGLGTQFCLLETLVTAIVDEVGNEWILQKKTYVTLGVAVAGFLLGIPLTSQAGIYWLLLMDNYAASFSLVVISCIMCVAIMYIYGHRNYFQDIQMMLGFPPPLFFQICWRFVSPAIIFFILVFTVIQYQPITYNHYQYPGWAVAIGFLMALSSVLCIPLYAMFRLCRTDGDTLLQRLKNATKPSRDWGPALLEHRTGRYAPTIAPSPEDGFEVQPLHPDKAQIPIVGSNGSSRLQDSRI

[15] = target: Excitatory amino acid transporter 1 (Homo sapiens, UniProt P43003); test: Inhibition of EAAT1 (unknown origin) expressed in african green monkey COS7 cells using [3H]-glutamic acid as substrate after 10 mins by scintillation counting; format: cell-based, COS-7; how it was run: as §2
Excitatory amino acid transporter 1, sequence (P43003 whole entry): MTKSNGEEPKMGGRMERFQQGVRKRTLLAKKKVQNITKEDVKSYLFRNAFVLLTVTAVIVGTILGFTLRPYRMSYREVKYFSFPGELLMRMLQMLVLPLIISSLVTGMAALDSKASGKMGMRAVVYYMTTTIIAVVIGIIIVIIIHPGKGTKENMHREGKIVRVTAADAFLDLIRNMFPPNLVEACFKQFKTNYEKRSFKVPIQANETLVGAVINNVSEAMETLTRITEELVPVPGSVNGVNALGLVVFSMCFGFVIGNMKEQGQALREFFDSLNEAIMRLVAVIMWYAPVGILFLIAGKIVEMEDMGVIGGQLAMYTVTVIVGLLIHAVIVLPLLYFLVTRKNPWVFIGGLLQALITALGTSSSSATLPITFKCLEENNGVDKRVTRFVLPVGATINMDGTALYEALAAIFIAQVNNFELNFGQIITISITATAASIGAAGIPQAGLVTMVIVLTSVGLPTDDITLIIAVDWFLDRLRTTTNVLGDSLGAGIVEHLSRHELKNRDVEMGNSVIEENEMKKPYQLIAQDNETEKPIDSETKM

[16] = target: T3, Sodium- and chloride-dependent GABA transporter 1; test: Inhibition of GAT-1 (unknown origin) expressed in african green monkey COS7 cells using [3H]-GABA as substrate after 10 mins by scintillation counting; format: cell-based, COS-7; how it was run: as §2
Target sequence in this assay (P30531 whole entry): as the sequence (P30531 whole entry, looked up) above

[17] = target: T2, Sodium-dependent noradrenaline transporter; test: Non-competitive inhibition of human NET expressed in COS-7 cells using [3H]-norepinephrine as substrate
[18] = target: T3, Sodium- and chloride-dependent GABA transporter 1; test: Allosteric modulation of GAT-1 (unknown origin) expressed in african green monkey COS7 cells using [3H]-GABA as substrate at 20 uM; format: cell-based; conditions: COS-7; how it was run: as §3
Target sequence in this assay (P30531 whole entry, looked up): as above

[19] = Toxicity in Wistar rat peripheral blood micronucleus

COC1OC[C@@H](Cc2ccc3c(c2)OCO3)[C@@H]1Cc1ccc2c(c1)OCO2 (stereo partly drawn) [(-)-O-METHYLCUBEBIN]
IC50 [1]: 78.6 µM | inhibition [2]: inactive | IC50 [3]: 90.3 µM

O[C@H]1OC[C@H](Cc2ccc3c(c2)OCO3)[C@H]1Cc1ccc2c(c1)OCO2
IC50 [4]: > 200 µM | IC50 [1]: 12 µM | inhibition [1]: Dose-dependent effect | IC50 [3]: > 200 µM

O=C(O)C1=CCCN(CCOC(c2ccc(C(F)(F)F)cc2)c2ccc(C(F)(F)F)cc2)C1
IC50 [5]: 0.26 µM

O=C(O)C1=CCCN(CCON=C(c2ccccc2)c2ccccc2)C1
IC50 [5]: 0.04 µM

O=C1OC[C@H](Cc2ccc3c(c2)OCO3)[C@H]1Cc1ccc2c(c1)OCO2 [HINOKININ]
IC50 [6]: > 500 µM | IC50 [4]: 8.76 µM | inhibition [7]: Active | IC50 [8]: > 100 µM | Activity [9]: inactive | IC50 [1]: 8.35 µM | inhibition [1]: Dose-dependent effect | IC50 [10]: > 500 µM | Activity [11]: inactive | Activity [12]: inactive | inhibition [13]: Active | IC50 [14]: > 500 µM | IC50 [15]: > 500 µM | IC50 [3]: 175 µM | IC50 [16]: 20.6 µM | inhibition [17]: Active | Activity [18]: Active | Activity [19]: Non-toxic
